Data published in the M2OR odorant receptor database.

Target: T1, OR5P3 (Homo sapiens) (UniProt Q8WZ94)
T1 sequence (whole entry): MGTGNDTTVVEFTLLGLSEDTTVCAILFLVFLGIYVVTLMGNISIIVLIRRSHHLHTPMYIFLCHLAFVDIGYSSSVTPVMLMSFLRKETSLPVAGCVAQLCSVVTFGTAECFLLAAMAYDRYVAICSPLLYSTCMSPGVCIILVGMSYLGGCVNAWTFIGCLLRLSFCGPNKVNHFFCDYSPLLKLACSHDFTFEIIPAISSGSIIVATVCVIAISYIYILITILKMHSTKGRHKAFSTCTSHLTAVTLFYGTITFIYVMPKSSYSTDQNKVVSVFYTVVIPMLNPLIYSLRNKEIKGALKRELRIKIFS
Settings: stereoisomer not certain
Outline: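 Each receptor–molecule pair is labelled responsive or non-responsive (inactive) according to whether the original authors judged the measured signal statistically different from baseline. The data were taken from the main text and supplementary material of published papers and checked for typos and inconsistencies. Assay methods differed by source, with transient luciferase assays in mammalian cell lines being common.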

Structure (SMILES)	odorant receptor agonist call;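 further: active if original authors judged signal statistically different from baseline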
c1ccccc1	inactive
CC(C)=CCCC(C)CCO (stereo not given)	inactive
CC(=O)Oc1ccccc1	inactive
CCOC(=O)C(C)C	inactive
CC(=O)OCc1ccccc1	inactive
O=c1ccc2ccccc2o1	active
CC12CCC(CC1=O)C2(C)C (stereo not given)	inactive
CCCCCCCCO	inactive
CCCC(C)=O	inactive
CCCCCC1=C(C)CCC1=O	inactive
CCCCCCO	active
CCCCOC(=O)C(C)OC(=O)CCC (stereo not given)	inactive
CCC(=O)O	inactive
CCCCCCCCCCO	inactive
COc1cc(C(=O)O)ccc1O	inactive
CCCCCC=O	inactive
O=C1CCOc2ccccc21	inactive
CCCCCCCO	active
C=C(C)C1CCC(C)C(=O)C1 (stereo not given)	inactive
CCCCCCCCCO	inactive
CCCC(=O)C(C)=O	inactive
CCCCCCCC(C)=O	inactive
O=C(c1ccccc1)c1ccccc1	inactive
CCCCOC=O	inactive
C=CCOC(=O)CCCCCC	inactive
CCCCCCOC(C)=O	inactive
CCCCCCCC(=O)[O-].[H+]	inactive
CCCCCCCCCS	inactive
CC(=O)OCC=C(C)C	inactive
CCCCCCCCC(=O)O	inactive
